High-throughput results deposited in PubChem by The Scripps Research Institute Molecular Screening Center.
A selection: hits, their analogues and other compounds. The true share with any hit is near 1.9%.
LEDGF integ inh = blocks HIV-1 LEDGF/p75-dependent DNA integration; inhibition, % at 3.7 µM; hit rate 0.64% among 370,000; TR-FRET IN-LEDGF/p75 DNA integration, Eu/Cy5; AID 743269;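 active means inhibition above the screen-wide mean plus 3 SD, cut at about 13% in these data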;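 further: signal is the Cy5 over europium emission ratio at 671 and 618 nm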
TDP2 inh = TDP2 (human) inhibition, absorbance primary screen. O95551. recombinant TDP2, T5PNP hydrolysis, p-nitrophenol absorbance 415 nm. inhibition, % at 12.8 µM. hit rate 0.34% among 370,000;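 active means inhibition above the mean of all tested compounds plus 3 SD, set per campaign, cut at about 25% in these data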
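Assay system: recombinant human TDP2 / Reagent: T5PNP substrate at 5 mM, a TopII-DNA adduct mimic / Measured by: epi absorbance from released p-nitrophenol / Evaluation: % inhibition relative to enzyme-containing and enzyme-free wells / Control set: enzyme-free and DMSO wells / Replicates: each compound tested once, singlicate / Schedule: enzyme reaction with compound for 2 h at 37 °C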
UHRF1 MBD2 ctr = blocks human UHRF1 binding to methylated DNA. Q96T88. UHRF1 binding to methylated oligo, TR-FRET. inhibition, % at 4.4 µM. hit rate 0.75% among 370,000; in the data active means inhibition above about 21%;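 further: UHRF1 SRA domain binding a hemimethylated CpG hairpin DNA probe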
Rin1-Abl PPI inh = human Rin1-Abl interaction inhibition; P00519+Q13671; TR-FRET Rin1/Abl binding, biochemical; inhibition, % at 7.35 µM; hit rate 0.4% among 360,000; AID 588664; in the data active means inhibition above about 5%, passing the limit was not always enough
MBD2 inh = MBD2-methylated oligo binding inhibition. Q9UBB5. TR-FRET, MBD2 binding to methylated oligonucleotide. inhibition, % at 4.4 µM. hit rate 0.31% among 370,000. AID 686964; in the data active means inhibition above about 13%
IN multimer act = HIV-1 integrase multimerization activation, counter-screen; shares compounds with LEDGF integ inh; TR-FRET HIV-1 integrase multimerization, biochemical; activation, % at 7.7 µM; hit rate 17% among 2,000; in the data active means activation above about 8.9%
TRFRET interf = optically interferes with TR-FRET readout in LEDGF counter-screen; shares compounds with LEDGF integ inh; TR-FRET optical interference counterscreen, HIV-1 IN multimerization; inhibition, % at 7.7 µM; 2,000 tested, under 10 active;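 active means inhibition above the mean over all tested compounds plus 3 SD, which no compound reached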
LEDGF integ conf = LEDGF/p75-dependent HIV-1 integration inhibition, confirmation | shares compounds with LEDGF integ inh | TR-FRET LEDGF/p75-dependent HIV-1 integration, biochemical | inhibition, % at 3.7 µM | hit rate 36% among 2,000; in the data active means inhibition above about 14%
A number is an active result; - = inactive; . = no result shown.

SMILES	LEDGF integ inh	TDP2 inh	UHRF1 MBD2 ctr	Rin1-Abl PPI inh	MBD2 inh	IN multimer act	TRFRET interf	LEDGF integ conf
COc1cc([N+](=O)[O-])cc(/C=N/NC(=O)C(C)Nc2cccc3ccccc23)c1O (configuration not stated)	-	-	-	-	-	.	.	.
COC(=O)C[C@@H]1CC[C@H]2[C@@H](COc3ccc(NC(=O)Nc4ccc(C)cc4)cc3C(=O)N2C)O1	-	-	-	.	-	.	.	.
C=C1CC2C(=O)N(Cc3cc(OC)ccc3OC)C(C(=O)OCC)(C(=O)OCC)C1N2C(=O)OC(C)(C)C (configuration not stated)	50.1	-	-	-	-	-	-	-
COc1ccc(-c2c(-c3cc(OC)cc(OC)c3)n(C)c3ccc(-c4ccc(OC)nc4)cc23)cc1	19	-	-	-	-	-	-	-
COc1ccc(-n2nc(C(=O)O)cc2-c2ccccc2)cc1	29	-	-	-	-	-	-	-
CN(Cc1ccccc1)Cc1nc2c(c(=O)n(C)c(=O)n2C)n1CCc1ccccc1	23	-	-	-	-	-	-	-
CN(Cc1ccccc1F)C(=O)C1CCC(CNS(=O)(=O)c2cccc3cccnc23)CC1 (configuration not stated)	-	-	-	.	-	.	.	.
Oc1ccc(NCc2cccc(OCc3ccccc3)c2)cc1	16	-	-	-	-	8.9	-	41
c1coc(CSSCc2ccco2)c1	46	-	83	-	32	-	-	-
O=C1Nc2ccc(S(=O)(=O)N3CCCC3C(=O)O)c3cccc1c23 (configuration not stated)	14	-	-	-	-	-	-	-
CC(NS(=O)(=O)c1ccc(Br)cc1F)[C@H](O)c1ccccc1 (some centres not stated)	15	-	-	-	-	-	-	-
COc1cccc(CNC(=O)C2CCCN(c3ncccn3)C2)c1OC (configuration not stated)	-	-	-	.	-	.	.	.
O=C(N/N=C/C=C/c1ccco1)c1cnccn1	26	-	-	-	-	-	-	20
CCOC(=O)N1CCN(C(=O)CCc2ccccc2)CC1	56	-	-	-	-	-	-	-
C[C@@H]1[C@@H](O)C[C@@]2(C[C@H](O)c3cc(Cl)ccc3O2)O[C@H]1c1ccccc1Cl	-	-	-	.	-	.	.	.
CCCCOCCCNC(=O)C[C@@H]1C(=O)N(CCc2ccc(Cl)cc2)C2=CCCCC[C@]21C(=O)OC	-	-	-	.	-	.	.	.
COc1cc(CCC(O)CC(=O)CCc2ccccc2)ccc1O (configuration not stated)	23.3	-	-	-	-	-	-	-
Cc1ccc(CN2CCN(C(=O)CCN3C(=O)c4ccccc4C3=O)CC2)cc1	79.2	-	-	-	-	-	-	-
CCN(CCO)c1nc(SC)nc2c1sc1nc(-c3ccco3)c3c(c12)CCC3	.	.	.	-	.	.	.	.
CCc1cc(=O)oc2cc(C)c(CN3CCCCC3)c(O)c12	-	-	-	-	-	.	.	.
CCSc1nnc(-c2ccco2)n1C	-	-	-	.	-	.	.	.
CCOC(=O)Cn1cc(CN2CCS(=O)(=O)N(Cc3ccc(F)cc3)C(C(=O)OC)C2)nn1 (configuration not stated)	-	-	-	.	-	.	.	.
O=CN/C=C/c1cc(O)ccc1O	24.4	-	-	-	-	18.1	-	-
O=C(CSc1nc2ccccc2o1)NC(=O)NCc1ccccc1	29.4	-	-	-	-	-	-	-
O=C1CC(c2ccco2)CC(O)=C1C=Nc1cc(Cl)ccc1Cl (configuration not stated)	20.8	-	24.4	-	-	-	-	21.4
SMILES	LEDGF integ inh	TDP2 inh	UHRF1 MBD2 ctr	Rin1-Abl PPI inh	MBD2 inh	IN multimer act	TRFRET interf	LEDGF integ conf
Cc1ccc(C)c(S(=O)(=O)N2CCCOC2CNC(=O)C(=O)NCc2ccco2)c1 (configuration not stated)	-	-	-	-	-	.	.	.
O=C(NCc1ccccc1F)C1CCC(CNS(=O)(=O)c2cccc3cccnc23)CC1 (configuration not stated)	-	-	-	.	-	.	.	.
COc1cc(NC(=O)c2cc(C)on2)c(OC)cc1Cl	-	-	-	.	-	.	.	.
Cn1c(COc2ccccc2)nnc1SCC(=O)Nc1ccc(OCc2ccccc2)cc1	-	-	-	.	-	.	.	.
COc1cccc(C2C(C#N)=C(N)Oc3cc(N)ccc32)c1OC (configuration not stated)	14.8	-	-	-	-	-	-	-
COc1ccc(C(=O)NNC(=S)NC(=O)c2ccc(OC)cc2)cc1	-	-	-	-	-	.	.	.
O=C(NC1CCCCCC1)c1cccnc1Sc1ccccc1	24	-	-	-	-	-	-	-
COc1cccc(Cn2cc(COC(=O)N3CCCC3)nn2)c1	-	-	-	.	-	.	.	.
O=C(CCCNC(=O)c1ccc(Cl)cc1)Nc1ccc(Br)cc1	-	-	-	-	-	.	.	.
O=C1C(Nc2ccccc2)=C/C(=N/S(=O)(=O)c2cccs2)c2ccccc21	.	.	.	-	.	.	.	.
S=c1[nH]nc(-c2ccco2)n1/N=C/C=C/c1ccco1	21	-	26	-	-	16	-	74
COC(=O)C1CN(Cc2ccc(OC)cc2)CCS(=O)(=O)N1Cc1ccc(C)cc1 (configuration not stated)	-	-	-	.	-	.	.	.
C[C@@H]1CCCCO[C@H](CN(C)C(=O)CCC(F)(F)F)[C@H](C)CN([C@@H](C)CO)C(=O)c2cc(NS(=O)(=O)c3ccc(Cl)cc3)ccc2O1	-	-	-	.	-	.	.	.
CCCCCCCCN1C(=O)[C@@H](CC(=O)NCCc2ccccc2OC)C[C@@]2(C(=O)OC)C1=C[C@H](COCc1ccccc1)O[C@@H]2C	-	-	-	.	-	.	.	.
O=c1[nH]c2cc3c(cc2cc1CN(Cc1nnnn1CC1CCCO1)C1CCCCC1)OCO3 (configuration not stated)	18.2	-	-	-	-	-	-	-
CNc1ccc(Br)cc(C(=O)/C=C/c2ccc3c(c2)OCO3)c1=O	19	-	-	-	-	-	-	36
COc1cccc(-c2cnc3c(NC=O)cc(-c4ccoc4)cn23)c1	13.5	-	-	-	-	-	-	-
O=c1c(C=NCCCO)c(-c2ccccc2)[nH]n1-c1nc2ccccc2s1	21	-	-	-	-	-	-	-
Cc1ccc(S(=O)(=O)NCC2CCCO2)cc1 (configuration not stated)	-	-	-	-	-	.	.	.
